pKi: −log10 of the molar value.
Key:
Mu-type opioid receptor [1] = target: T1, Mu-type opioid receptor (Homo sapiens, UniProt P35372); experiment: Inhibition percent of compound towards human Mu opioid receptor; design: concentration or dose not given beside the values; settings: concentration not given here
[2] = target: T2, Kappa-type opioid receptor (Homo sapiens, UniProt P41145); experiment: Binding affinity for human Kappa opioid receptor
[3] = target: T3, Delta-type opioid receptor (Homo sapiens, UniProt P41143); experiment: Inhibition percent of compound towards human Delta opioid receptor; design: concentration or dose not given beside the values; settings: concentration not given here
T3 sequence (P41143 whole entry): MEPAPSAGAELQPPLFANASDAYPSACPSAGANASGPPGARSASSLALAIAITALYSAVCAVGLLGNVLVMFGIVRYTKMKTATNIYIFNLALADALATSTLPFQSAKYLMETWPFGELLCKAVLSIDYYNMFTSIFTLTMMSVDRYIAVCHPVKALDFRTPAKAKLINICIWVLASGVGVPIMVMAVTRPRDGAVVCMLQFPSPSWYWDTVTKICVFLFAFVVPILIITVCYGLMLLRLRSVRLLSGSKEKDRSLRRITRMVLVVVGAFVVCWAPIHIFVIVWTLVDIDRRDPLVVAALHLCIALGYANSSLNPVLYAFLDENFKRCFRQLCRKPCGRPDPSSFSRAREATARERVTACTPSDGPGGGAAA

[4] = target: T2, Kappa-type opioid receptor; experiment: Binding affinity for human Opioid receptor kappa 1
[5] = target: T3, Delta-type opioid receptor; experiment: Binding affinity for human Delta opioid receptor
Mus musculus [6] = experiment: Effective dose required to induce sedation was determined in mouse when administered orally; type: functional; settings: po
How it was run: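 Mice placed on a raised plastic platform (11 × 7.5 × 3 cm). Latency to step fully off the platform was timed before oral dosing (baseline sedation latency) and 30 min after. ED50 reported with range in parentheses.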

[7] = target: Opioid receptors; delta & kappa (Homo sapiens) (UniProt P41145+P41143); experiment: Selectivity for kappa opioid receptor over delta opioid receptor; type: protein assay
Sequence of Opioid receptors; delta & kappa (Homo sapiens) (P41143 whole entry, looked up): as the sequence (P41143 whole entry) above
Sequence of Opioid receptors; delta & kappa (Homo sapiens) (P41145 whole entry, looked up): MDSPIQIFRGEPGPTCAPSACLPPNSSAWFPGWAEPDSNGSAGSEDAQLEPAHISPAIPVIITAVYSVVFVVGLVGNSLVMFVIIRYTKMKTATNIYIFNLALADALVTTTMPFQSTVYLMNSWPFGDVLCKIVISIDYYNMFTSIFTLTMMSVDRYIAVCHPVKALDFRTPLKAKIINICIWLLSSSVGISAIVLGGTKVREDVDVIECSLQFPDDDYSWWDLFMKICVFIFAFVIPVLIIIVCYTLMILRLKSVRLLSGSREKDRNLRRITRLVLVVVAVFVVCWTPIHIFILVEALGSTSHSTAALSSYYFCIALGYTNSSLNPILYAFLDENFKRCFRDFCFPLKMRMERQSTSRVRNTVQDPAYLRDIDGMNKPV

[8] = target: Opioid receptors; mu & kappa (Homo sapiens) (UniProt P41145+P35372); experiment: Selectivity for kappa opioid receptor over mu opioid receptor; type: protein assay
Sequence of Opioid receptors; mu & kappa (Homo sapiens) (P35372 whole entry, looked up): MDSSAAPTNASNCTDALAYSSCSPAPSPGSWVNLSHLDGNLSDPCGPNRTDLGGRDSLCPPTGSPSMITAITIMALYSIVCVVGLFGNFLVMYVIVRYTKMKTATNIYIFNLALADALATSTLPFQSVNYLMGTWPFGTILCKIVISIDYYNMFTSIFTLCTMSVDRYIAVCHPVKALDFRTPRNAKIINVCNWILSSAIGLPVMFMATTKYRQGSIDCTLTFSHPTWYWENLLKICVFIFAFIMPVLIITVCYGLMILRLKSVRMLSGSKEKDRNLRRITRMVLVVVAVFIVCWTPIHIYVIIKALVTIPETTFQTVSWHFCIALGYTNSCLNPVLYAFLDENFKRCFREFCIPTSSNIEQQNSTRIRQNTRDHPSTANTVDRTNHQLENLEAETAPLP
Sequence of Opioid receptors; mu & kappa (Homo sapiens) (P41145 whole entry, looked up): as the sequence (P41145 whole entry, looked up) above

Rattus norvegicus [9] = experiment: Effective dose required to inhibit formalin induced flinching in rat as a measure of antinociception activity when administered orally; type: functional; settings: po
Rattus norvegicus [10] = species: Rattus norvegicus; experiment: Percent inhibition of rotarod performance based on the comparison of baseline and post-treatment rotarod latencies; type: functional
Mu-type opioid receptor [11] = target: T1, Mu-type opioid receptor; experiment: Binding affinity for human Mu opioid receptor
Mus musculus [12] = experiment: Effective dose required to inhibit acetic acid induced writhing in mouse when administered orally; type: functional; settings: po
How it was run: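 Mice dosed orally with vehicle or test agent; 15 min later given 0.6% acetic acid intraperitoneally. Writhes counted over a 10 min period starting 5 min after the acid injection. ED50 reported with range in parentheses.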

T2 sequence (P41145 whole entry): as the sequence (P41145 whole entry, looked up) above
T1 sequence (P35372 whole entry): as the sequence (P35372 whole entry, looked up) above

| Structure (SMILES) | inhibition (Mu-type opioid receptor [1]) [%] | pKi [2] | inhibition [3] [%] | other results |
| --- | --- | --- | --- | --- |
| COc1ccc(C2CC=CCN(C(CN3CCCC3)c3ccccc3)C2=O)cc1 (stereo not drawn) | < 60 | 7.66 | < 60 |  |
| O=C1C(c2ccc(Cl)cc2)CC=CCN1C(CN1CCCC1)c1ccccc1 (stereo not drawn) | < 60 |  | < 60 | pKi [4]: 8.70 |
| COc1ccc([C@H]2CC=CCN(C(CN3CCCC3)c3ccccc3)C2=O)cc1 (stereo partly drawn) | < 60 | 6.10 | < 60 |  |
| O=C1C(c2ccc(C(F)(F)F)cc2)CC=CCN1C(CN1CCCC1)c1ccccc1 (stereo not drawn) | < 60 | 9.14 |  | pKi [5]: 6.00 |
| CN(C(=O)Cc1ccc(Cl)c(Cl)c1)C(CN1CCCC1)c1ccccc1 (stereo not drawn) |  |  |  | ED50 (Mus musculus [6]): 7.5 mg/kg |
| O=C1C(c2cccc(S(=O)(=O)N3CCCC3)c2)CC=CCN1C(CN1CCCC1)c1ccccc1 (stereo not drawn) | < 60 | 5.72 | < 60 |  |
| O=C1[C@@H](c2ccc(Cl)c(Cl)c2)CC=CCN1C(CN1CCCC1)c1ccccc1 (stereo partly drawn) | < 60 |  | < 60 | pKi [4]: 7.77 |
| O=C1C(Oc2ccc(Cl)c(Cl)c2)CC=CCN1C(CN1CCCC1)c1ccccc1 (stereo not drawn) | < 60 | 8.59 | < 60 |  |
| O=C1[C@@H](c2ccc(Cl)cc2)CC=CCN1C(CN1CCCC1)c1ccccc1 (stereo partly drawn) | < 60 | 7.46 | < 60 |  |
| O=C1[C@H](c2ccc(Cl)c(Cl)c2)CC=CCN1[C@H](CN1CCCC1)c1ccccc1 |  | 7.92 |  | Selectivity [7]: 1000; Selectivity [8]: 1000 |
| O=C1C(c2ccc(Cl)c(Cl)c2)CC=CCN1C(CN1CCCC1)c1ccccc1 (stereo not drawn) |  |  |  | ED50 (Rattus norvegicus [9]): 2.7 mg/kg; pKi [5]: 6.43; Inhibition (Rattus norvegicus [10]): 54%; pKi (Mu-type opioid receptor [11]): 6.00; ED50 (Mus musculus [12]): 1.6 mg/kg; pKi [4]: 9.47; ED50 (Mus musculus [6]): 48 mg/kg |
| O=C1[C@H](c2ccc(Cl)c(Cl)c2)CC=CCN1[C@H](CN1CC[C@H](O)C1)c1ccccc1 |  | 9.70 |  | Selectivity [7]: 1000; Selectivity [8]: 1000 |
